Among the data in ChEMBL document CHEMBL1129264, “Mercaptoacyl dipeptides as orally active dual inhibitors of angiotensin-converting enzyme and neutral endopeptidase” (1996) are inhibition values, retold here.

Assay type in all cases: organism-based
The target of assay [1] is T1, Angiotensin-converting enzyme (Rattus norvegicus) (UniProt P47820).
T1 sequence (whole entry): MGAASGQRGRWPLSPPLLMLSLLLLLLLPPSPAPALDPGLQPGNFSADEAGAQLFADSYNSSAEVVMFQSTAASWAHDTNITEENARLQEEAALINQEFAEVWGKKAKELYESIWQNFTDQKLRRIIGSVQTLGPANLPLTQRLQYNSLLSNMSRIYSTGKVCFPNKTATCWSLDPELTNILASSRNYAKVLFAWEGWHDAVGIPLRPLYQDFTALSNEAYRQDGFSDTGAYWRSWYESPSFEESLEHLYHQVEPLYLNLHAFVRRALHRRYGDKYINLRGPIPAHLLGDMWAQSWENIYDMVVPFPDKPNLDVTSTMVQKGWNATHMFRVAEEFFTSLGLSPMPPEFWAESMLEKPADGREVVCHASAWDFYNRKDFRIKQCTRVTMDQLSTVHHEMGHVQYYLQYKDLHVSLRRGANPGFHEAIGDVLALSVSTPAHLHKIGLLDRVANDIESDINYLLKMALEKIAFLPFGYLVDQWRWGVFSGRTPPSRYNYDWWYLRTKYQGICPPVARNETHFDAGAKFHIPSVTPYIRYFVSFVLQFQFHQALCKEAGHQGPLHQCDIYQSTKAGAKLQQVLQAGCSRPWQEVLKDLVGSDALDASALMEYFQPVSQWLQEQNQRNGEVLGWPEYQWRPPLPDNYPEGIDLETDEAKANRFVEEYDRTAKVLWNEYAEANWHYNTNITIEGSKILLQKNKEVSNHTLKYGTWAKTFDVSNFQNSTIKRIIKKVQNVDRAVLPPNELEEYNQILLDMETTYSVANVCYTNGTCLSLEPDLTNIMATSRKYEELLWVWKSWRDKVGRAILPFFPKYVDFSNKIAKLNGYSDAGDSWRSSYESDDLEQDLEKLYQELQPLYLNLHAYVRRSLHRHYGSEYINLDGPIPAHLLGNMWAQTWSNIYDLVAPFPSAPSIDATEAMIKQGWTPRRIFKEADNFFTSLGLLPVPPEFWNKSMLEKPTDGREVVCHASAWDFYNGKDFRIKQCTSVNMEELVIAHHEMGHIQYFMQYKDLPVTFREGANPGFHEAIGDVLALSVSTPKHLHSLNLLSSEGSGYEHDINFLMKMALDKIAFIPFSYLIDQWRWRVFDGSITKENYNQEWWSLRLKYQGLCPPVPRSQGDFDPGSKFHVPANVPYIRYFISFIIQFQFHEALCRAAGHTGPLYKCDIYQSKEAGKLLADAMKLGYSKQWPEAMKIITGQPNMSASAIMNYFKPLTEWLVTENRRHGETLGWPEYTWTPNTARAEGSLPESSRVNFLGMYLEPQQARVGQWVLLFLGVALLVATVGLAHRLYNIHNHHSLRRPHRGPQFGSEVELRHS
The assay is described as follows: Compound was tested for plasma inhibition of Angiotensin I converting enzyme activity in the conscious rat. Expressed as Inhibition of AI pressor response at 2 hr at a dose of 12.3 mg/kg po. The arrangement: dose 12.3 mg/kg. The procedure, abridged:
(§1)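 Male conscious normotensive Sprague-Dawley rats (275-390 g), given femoral arterial and venous catheters under methohexital sodium (75 mg/kg ip) anesthesia. Next day, pressor responses to three angiotensin-I challenges (300 ng/kg iv) recorded by direct arterial pressure. Compound then dosed orally, and AI challenge repeated at set times. Each post-dose response compared with the mean of the three baseline responses, giving % inhibition.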

For assay [2], the target named is T1, Angiotensin-converting enzyme (Rattus norvegicus). The assay is described as follows: Compound was tested for plasma inhibition of Angiotensin I converting enzyme activity in the conscious rat. Expressed as Inhibition of AI pressor response at 1 hr at a dose of 12.3 mg/kg po. The arrangement: dose 12.3 mg/kg. The method, boiled down: as §1
Assay [3] shares this target. Put plainly: Compound was tested for plasma inhibition of Angiotensin I converting enzyme activity in the conscious rat. Expressed as Inhibition of AI pressor response at 4 hr at a dose of 12.3 mg/kg po. The arrangement: dose 12.3 mg/kg. The method, boiled down:
as §1

For assay [4] the target is unchanged. The assay is described as follows: Compound was tested for plasma inhibition of Angiotensin I converting enzyme activity in the conscious rat. Expressed as Inhibition of AI pressor response at 6 hr at a dose of 12.3 mg/kg po. The arrangement: dose 12.3 mg/kg. The method, boiled down: (§2)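 Male conscious normotensive Sprague-Dawley rats (275-390 g), prepared under methohexital sodium (75 mg/kg ip) with femoral arterial and venous catheters. The next day, pressor responses to three angiotensin-I challenges (300 ng/kg iv) were recorded. Compound was then given orally and angiotensin-I challenges were repeated at set times. Percent inhibition is relative to the mean of the three baseline responses.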

Assay [5] has the same target. The assay is described as follows: Compound was tested for plasma inhibition of Angiotensin I converting enzyme activity in the conscious rat. Expressed as Inhibition of AI pressor response at 6 hr at a dose of 12.5 mg/kg po. The arrangement: dose 12.5 mg/kg. The method, boiled down:
as §2

The target is the same in assay [6]. The assay is described as follows: Compound was tested for plasma inhibition of Angiotensin I converting enzyme activity in the conscious rat. Expressed as Inhibition of AI pressor response at 1 hr at a dose of 12.5 mg/kg po. Also on record: dose 12.5 mg/kg. The method, boiled down: as §1
The target is the same in assay [7]. The assay is described as follows: Compound was tested for plasma inhibition of Angiotensin I converting enzyme activity in the conscious rat. Expressed as Inhibition of AI pressor response at 2 hr at a dose of 12.5 mg/kg po. The arrangement: dose 12.5 mg/kg. The procedure, abridged: as §1
Assay [8] has the same target. Put plainly: Compound was tested for plasma inhibition of Angiotensin I converting enzyme activity in the conscious rat. Expressed as Inhibition of AI pressor response at 4 hr at a dose of 12.5 mg/kg po. Also on record: dose 12.5 mg/kg. The method, boiled down:
as §1

For assay [9] the target is unchanged. Put plainly: Compound was tested for plasma inhibition of Angiotensin I converting enzyme activity in the conscious rat. Expressed as Inhibition of AI pressor response at 6 hr at a dose of 12.8 mg/kg po. Also on record: dose 12.8 mg/kg. The method, boiled down:
as §2

For assay [10] the target is unchanged. The assay is described as follows: Compound was tested for plasma inhibition of Angiotensin I converting enzymeb activity in the conscious rat. Expressed as Inhibition of AI pressor response at 4 hr at a dose of 12.8 mg/kg po. Also on record: dose 12.8 mg/kg. The method, boiled down: as §2
For assay [11] the target is unchanged. The assay is described as follows: Compound was tested for plasma inhibition of Angiotensin I converting enzyme activity in the conscious rat. Expressed as Inhibition of AI pressor response at 2 hr at a dose of 12.8 mg/kg po. The arrangement: dose 12.8 mg/kg. The procedure, abridged:
as §1

Assay [12] shares this target. Put plainly: Compound was tested for plasma inhibition of Angiotensin I converting enzyme activity in the conscious rat. Expressed as Inhibition of AI pressor response at 1 hr at a dose of 12.8 mg/kg po. Also on record: dose 12.8 mg/kg. The procedure, abridged:
as §1

The target is the same in assay [13]. Put plainly: Compound was tested for plasma inhibition of Angiotensin I converting enzyme activity in the conscious rat. Expressed as Inhibition of AI pressor response at 1 hr at a dose of 14.1 mg/kg po. The arrangement: dose 14.1 mg/kg. The method, boiled down: as §1
The target is the same in assay [14]. Put plainly: Compound was tested for plasma inhibition of Angiotensin I converting enzyme activity in the conscious rat. Expressed as Inhibition of AI pressor response at 2 hr at a dose of 14.1 mg/kg po. Also on record: dose 14.1 mg/kg. The procedure, abridged: as §1
For assay [15] the target is unchanged. The assay is described as follows: Compound was tested for plasma inhibition of Angiotensin I converting enzyme activity in the conscious rat. Expressed as Inhibition of AI pressor response at 2 hr at a dose of 13.4 mg/kg po. The arrangement: dose 13.4 mg/kg. The procedure, abridged: as §1
For assay [16] the target is unchanged. Put plainly: Compound was tested for plasma inhibition of Angiotensin I converting enzyme activity in the conscious rat. Expressed as Inhibition of AI pressor response at 6 hr at a dose of 13.4 mg/kg po. The arrangement: dose 13.4 mg/kg. The method, boiled down: as §2
Assay [17] has the same target. Put plainly: Compound was tested for plasma inhibition of Angiotensin I converting enzyme activity in the conscious rat. Expressed as Inhibition of AI pressor response at 4 hr at a dose of 13.4 mg/kg po. The arrangement: dose 13.4 mg/kg. The procedure, abridged: as §2
For assay [18] the target is unchanged. The assay is described as follows: Compound was tested for plasma inhibition of Angiotensin I converting enzyme activity in the conscious rat. Expressed as Inhibition of AI pressor response at 1 hr at a dose of 13.4 mg/kg po. Also on record: dose 13.4 mg/kg. The procedure, abridged:
as §1

Usually inhibition stands for the change of the read-out against control, counted positive when it falls. `CCCOc1ccc(C[C@H](NC(=O)C2(NC(=O)[C@H](SC(C)=O)C(C)C)CCCC2)C(=O)OCC)cc1`: the inhibition in assay [1] is 80%; in assay [2], 90%; in assay [3] it was 72%; in [4], 68%.

As to `CCOC(=O)[C@H](Cc1ccc(O)cc1)NC(=O)C1(NC(=O)[C@H](SC(=O)COC)C(C)C)CCCC1`, the inhibition in assay [5] amounted to 34%; in assay [6], 81%; in [7], 77%; in assay [8] it was 70%.

For `CCCCOC(=O)[C@H](Cc1ccc(O)cc1)NC(=O)C1(NC(=O)[C@H](SC(=O)CC)C(C)C)CCCC1`, the inhibition was found to be 39% in [9], 56% in [10], 71% in [11] and 47% in assay [12].

As to `CCCCOC(=O)[C@H](Cc1ccc(O)cc1)NC(=O)C1(NC(=O)[C@H](SC(=O)C2CCCCC2)C(C)C)CCCC1`, the inhibition was -3% in [13] and 8% in assay [14].

For `CCOC(=O)[C@H](Cc1ccc(OC(=O)C(C)C)cc1)NC(=O)C1(NC(=O)[C@H](SC(C)=O)C(C)C)CCCC1`, the inhibition is 75% in assay [15], 46% in assay [16], 63% in assay [17] and 73% in [18].
